Tested on: U2OS
Assay: Multiplex assay against U2OS
Format: toxicity, cell-based
Conditions: human
Outline: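 Imaging took place on a CQ1 microscope at 37°C and 5% CO2 once compound had been added to live cells stained at seeding with Hoechst33342, BioTracker Green Microtubule Cytoskeleton Dye, MitoTracker Red and Annexin V Alexa Fluor 680. CellPathfinder machine-learning gating classed cells as Hoechst high-intensity objects or normal cells, classed normal cells as having healthy, pyknosed or fragmented nuclei, and classed pyknosed cells as mitotic or apoptotic. Tubulin, mitochondrial-mass and membrane-permeability phenotypes are per cents of the healthy-nucleus cells.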

[1] = 12 h, 1 µM, compound concentration 1 uM, replicate 1
[2] = 12 h, 1 µM, compound concentration 1 uM, replicate 2
[3] = 12 h, 10 µM, compound concentration 10 uM, replicate 1
[4] = 12 h, 10 µM, compound concentration 10 uM, replicate 2
[5] = 24 h, 1 µM, compound concentration 1 uM, replicate 1
[6] = 24 h, 1 µM, compound concentration 1 uM, replicate 2
[7] = 24 h, 10 µM, compound concentration 10 uM, replicate 1
[8] = 24 h, 10 µM, compound concentration 10 uM, replicate 2
[9] = 48 h, 1 µM, compound concentration 1 uM, replicate 1
[10] = 48 h, 1 µM, compound concentration 1 uM, replicate 2
[11] = 48 h, 10 µM, compound concentration 10 uM, replicate 1
[12] = 48 h, 10 µM, compound concentration 10 uM, replicate 2

CC(C)OC(=O)N1CCC(Oc2ncnc3c2cnn3-c2ccc(S(C)(=O)=O)cc2F)CC1
Population Apoptotic (%) [1]: 57%
Population Fragmented Nuclei (%) [1]: 11%
Population Healthy Nuclei (%) [1]: 80%
Population Hoechst High Intensity Objects (%) [1]: 6%
Population Membrane Permeable-Phenotype (%) [1]: 6%
Population Mitochondria Different-Phenotype (%) [1]: 8%
Population Mitotic Cells (%) [1]: 42%
Population Normal (%) [1]: 93%
Population Pyknosed Nuclei (%) [1]: 7%
Population Tubulin-Different-Phenotype (%) [1]: 12%
Total Cell Count [1]: 95
Population Apoptotic (%) [2]: 33%
Population Fragmented Nuclei (%) [2]: 5%
Population Healthy Nuclei (%) [2]: 91%
Population Hoechst High Intensity Objects (%) [2]: 7%
Population Membrane Permeable-Phenotype (%) [2]: 4%
Population Mitotic Cells (%) [2]: 66%
Population Normal (%) [2]: 92%
Population Pyknosed Nuclei (%) [2]: 3%
Population Tubulin-Different-Phenotype (%) [2]: 7%
Total Cell Count [2]: 97
Population Apoptotic (%) [3]: 20%
Population Fragmented Nuclei (%) [3]: 11%
Population Healthy Nuclei (%) [3]: 77%
Population Hoechst High Intensity Objects (%) [3]: 6%
Population Membrane Permeable-Phenotype (%) [3]: 6%
Population Mitochondria Different-Phenotype (%) [3]: 19%
Population Mitotic Cells (%) [3]: 79%
Population Normal (%) [3]: 93%
Population Pyknosed Nuclei (%) [3]: 11%
Population Tubulin-Different-Phenotype (%) [3]: 24%
Total Cell Count [3]: 221
Population Apoptotic (%) [4]: 18%
Population Fragmented Nuclei (%) [4]: 5%
Population Membrane Permeable-Phenotype (%) [4]: 0%
Population Mitochondria Different-Phenotype (%) [4]: 5%
Population Mitotic Cells (%) [4]: 81%
Population Pyknosed Nuclei (%) [4]: 16%
Population Tubulin-Different-Phenotype (%) [4]: 28%
Total Cell Count [4]: 72
Population Apoptotic (%) [5]: 57%
Population Fragmented Nuclei (%) [5]: 10%
Population Healthy Nuclei (%) [5]: 83%
Population Hoechst High Intensity Objects (%) [5]: 6%
Population Membrane Permeable-Phenotype (%) [5]: 5%
Population Mitochondria Different-Phenotype (%) [5]: 5%
Population Mitotic Cells (%) [5]: 42%
Population Normal (%) [5]: 93%
Population Pyknosed Nuclei (%) [5]: 6%
Population Tubulin-Different-Phenotype (%) [5]: 11%
Total Cell Count [5]: 123
Population Apoptotic (%) [6]: 50%
Population Fragmented Nuclei (%) [6]: 4%
Population Healthy Nuclei (%) [6]: 86%
Population Hoechst High Intensity Objects (%) [6]: 2%
Population Mitochondria Different-Phenotype (%) [6]: 4%
Population Mitotic Cells (%) [6]: 50%
Population Normal (%) [6]: 97%
Population Pyknosed Nuclei (%) [6]: 8%
Population Tubulin-Different-Phenotype (%) [6]: 9%
Total Cell Count [6]: 116
Population Apoptotic (%) [7]: 20%
Population Fragmented Nuclei (%) [7]: 10%
Population Healthy Nuclei (%) [7]: 79%
Population Hoechst High Intensity Objects (%) [7]: 4%
Population Membrane Permeable-Phenotype (%) [7]: 1%
Population Mitochondria Different-Phenotype (%) [7]: 14%
Population Mitotic Cells (%) [7]: 79%
Population Normal (%) [7]: 95%
Population Pyknosed Nuclei (%) [7]: 10%
Population Tubulin-Different-Phenotype (%) [7]: 13%
Total Cell Count [7]: 248
Population Apoptotic (%) [8]: 33%
Population Fragmented Nuclei (%) [8]: 5%
Population Healthy Nuclei (%) [8]: 87%
Population Hoechst High Intensity Objects (%) [8]: 2%
Population Mitochondria Different-Phenotype (%) [8]: 2%
Population Mitotic Cells (%) [8]: 66%
Population Normal (%) [8]: 97%
Population Pyknosed Nuclei (%) [8]: 6%
Population Tubulin-Different-Phenotype (%) [8]: 31%
Total Cell Count [8]: 93
Population Apoptotic (%) [9]: 27%
Population Fragmented Nuclei (%) [9]: 6%
Population Healthy Nuclei (%) [9]: 83%
Population Hoechst High Intensity Objects (%) [9]: 4%
Population Membrane Permeable-Phenotype (%) [9]: 1%
Population Mitotic Cells (%) [9]: 72%
Population Normal (%) [9]: 95%
Population Pyknosed Nuclei (%) [9]: 9%
Population Tubulin-Different-Phenotype (%) [9]: 5%
Total Cell Count [9]: 193
Population Apoptotic (%) [10]: 30%
Population Fragmented Nuclei (%) [10]: 5%
Population Healthy Nuclei (%) [10]: 88%
Population Hoechst High Intensity Objects (%) [10]: 2%
Population Membrane Permeable-Phenotype (%) [10]: 7%
Population Mitochondria Different-Phenotype (%) [10]: 10%
Population Mitotic Cells (%) [10]: 69%
Population Normal (%) [10]: 97%
Population Pyknosed Nuclei (%) [10]: 6%
Population Tubulin-Different-Phenotype (%) [10]: 9%
Total Cell Count [10]: 199
Population Apoptotic (%) [11]: 35%
Population Fragmented Nuclei (%) [11]: 5%
Population Healthy Nuclei (%) [11]: 82%
Population Hoechst High Intensity Objects (%) [11]: 2%
Population Membrane Permeable-Phenotype (%) [11]: 2%
Population Mitochondria Different-Phenotype (%) [11]: 13%
Population Mitotic Cells (%) [11]: 64%
Population Normal (%) [11]: 97%
Population Pyknosed Nuclei (%) [11]: 11%
Population Tubulin-Different-Phenotype (%) [11]: 8%
Total Cell Count [11]: 324
Population Apoptotic (%) [12]: 40%
Population Fragmented Nuclei (%) [12]: 3%
Population Healthy Nuclei (%) [12]: 92%
Population Hoechst High Intensity Objects (%) [12]: 1%
Population Mitochondria Different-Phenotype (%) [12]: 12%
Population Mitotic Cells (%) [12]: 60%
Population Normal (%) [12]: 98%
Population Pyknosed Nuclei (%) [12]: 3%
Population Tubulin-Different-Phenotype (%) [12]: 37%
Total Cell Count [12]: 157

Reference: ChEMBL document CHEMBL4689842, “EUbOPEN Chemogenomics Library wave 1” (2021)
